Source: ChEMBL document CHEMBL1127499, “S-glucosylated hydantoins as new antiviral agents” (1994)

Key:
Type in all cases: functional
Vero [1] = test: Cytotoxic dose of compound required to reduce the viability of normal uninfected vero cells by 50%.; conditions: Chlorocebus sabaeus, read-out: CD50 (the source's name)
Outline: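 Uninfected Vero cells were grown with compound, and cytotoxicity was read as concentration-dependent inhibition of cell proliferation relative to control cultures. CD50 is the dose reducing viability by 50%, mean of three independent determinations.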

Vero [2] = test: Antiviral activity against HSV-2 (Herpes simplex virus) in vero cells; conditions: Chlorocebus sabaeus, read-out: ED50 (the source's name)
Outline: (§1)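 Vero target cells infected with HSV-1 McIntyre or HSV-2 MS for 2.5 h, washed, then mixed 1:50 with uninfected Vero cells preincubated 2.5 h with compound. Virus antigen in culture medium measured by HSV-1/HSV-2 antigen ELISA. ED50 is the dose giving 50% protection, mean of three independent determinations.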

Vero [3] = test: Antiviral activity against HSV-1 (Herpes simplex virus) in vero cells; conditions: Chlorocebus sabaeus, read-out: ED50 (the source's name); outline: as §1
[4] = Selectivity index against HSV-1 was determined as CD50/ED50 ratio
Outline: (§2)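 CD50 (50% reduction of proliferation of uninfected Vero cells) divided by ED50 (50% protection against HSV-1 or HSV-2 in Vero cells, antigen ELISA after 5 days). Each is the mean of three independent determinations.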

[5] = Selectivity index against HSV-2 was determined as CD50/ED50 ratio; outline: as §2

SMILES: CC(=O)OCC1OC(SC2=N/C(=C\c3ccccc3)C(=O)N2c2ccccc2)C(OC(C)=O)C(OC(C)=O)C1OC(C)=O (stereo not drawn)
- CC50 (Vero [1]): > 100 µM
- EC50 (Vero [2]): 100 µM
- EC50 (Vero [3]): > 100 µM

SMILES: CC(=O)OCC1OC(SC2=N/C(=C\c3cccs3)C(=O)N2c2cccc(C)c2)C(OC(C)=O)C(OC(C)=O)C1OC(C)=O (stereo not drawn)
- CC50 (Vero [1]): 25 µM
- Selectivity index [4]: 2.5
- EC50 (Vero [2]): 19 µM
- EC50 (Vero [3]): 10 µM
- Selectivity index [5]: 1.3

SMILES: COc1ccc(N2C(=O)/C(=C/c3cccs3)N=C2SC2OC(COC(C)=O)C(OC(C)=O)C(OC(C)=O)C2OC(C)=O)cc1 (stereo not drawn)
- CC50 (Vero [1]): 35 µM
- Selectivity index [4]: 1.3
- EC50 (Vero [2]): 27 µM
- EC50 (Vero [3]): 27 µM
- Selectivity index [5]: 1.3

SMILES: O=c1[nH]c(=O)n([C@H]2C[C@H](O)[C@@H](CO)O2)cc1/C=C/Br [BRIVUDINE]
- CC50 (Vero [1]): > 100 µM
- Selectivity index [4]: > 333
- EC50 (Vero [2]): 6.8 µM
- EC50 (Vero [3]): 0.3 µM
- Selectivity index [5]: > 15

SMILES: Nc1nc2c(ncn2COCCO)c(=O)[nH]1 [ACYCLOVIR]
- CC50 (Vero [1]): > 50 µM
- Selectivity index [4]: > 100
- EC50 (Vero [2]): 0.5 µM
- EC50 (Vero [3]): 0.5 µM
- Selectivity index [5]: > 100

SMILES: CCOC(=O)c1ccc(N2C(=O)/C(=C/c3cccs3)N=C2SC2OC(COC(C)=O)C(OC(C)=O)C(OC(C)=O)C2OC(C)=O)cc1 (stereo not drawn)
- CC50 (Vero [1]): 46 µM
- Selectivity index [4]: 1.4
- EC50 (Vero [2]): 46 µM
- EC50 (Vero [3]): 32 µM
- Selectivity index [5]: 1

SMILES: CC(=O)OCC1OC(SC2=N/C(=C\c3cccs3)C(=O)N2c2ccccc2)C(OC(C)=O)C(OC(C)=O)C1OC(C)=O (stereo not drawn)
- CC50 (Vero [1]): 24 µM
- Selectivity index [4]: 60
- EC50 (Vero [2]): 0.7 µM
- EC50 (Vero [3]): 0.4 µM
- Selectivity index [5]: 34

SMILES: CC(=O)OCC1OC(SC2=N/C(=C\c3cccs3)C(=O)N2c2ccc(Cl)cc2)C(OC(C)=O)C(OC(C)=O)C1OC(C)=O (stereo not drawn)
- CC50 (Vero [1]): 20 µM
- Selectivity index [4]: 33
- EC50 (Vero [2]): 1 µM
- EC50 (Vero [3]): 0.6 µM
- Selectivity index [5]: 20

SMILES: CC(=O)OCC1OC(Sc2nc(/C=C3\C=Nc4ccccc43)c(O)n2-c2ccccc2)C(OC(C)=O)C(OC(C)=O)C1OC(C)=O (stereo not drawn)
- CC50 (Vero [1]): > 100 µM
- Selectivity index [4]: > 2.2
- EC50 (Vero [2]): 40 µM
- EC50 (Vero [3]): 46 µM
- Selectivity index [5]: > 2.5

SMILES: CC(=O)OCC1OC(SC2=NC(=C(C)C)C(=O)N2c2ccccc2)C(OC(C)=O)C(OC(C)=O)C1OC(C)=O (stereo not drawn)
- CC50 (Vero [1]): > 200 µM
- Selectivity index [4]: > 1.6
- EC50 (Vero [2]): 100 µM
- EC50 (Vero [3]): 119 µM
- Selectivity index [5]: > 2
